Assay results taken from ChEMBL document CHEMBL1131235, “(R)-(+)-2-[[[3-(Morpholinomethyl)-2H-chromen-8-yl]oxy]methyl] morpholine methanesulfonate: a new selective rat 5-hydroxytryptamine1B receptor antagonist” (J Med Chem, 1998).

Columns and labels:
[1] = target: 5-hydroxytryptamine receptor 1B (Rattus norvegicus, UniProt P28564); assay: Binding affinity against 5-hydroxytryptamine 1B receptor in membranes of Rat cerebral cortex; type: tissue-based
Outline: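 Rat cerebral cortical membranes labelled with [125I]iodocyanopindolol in the presence of 60 μM isoproterenol to block β-adrenoceptor binding. Nonspecific binding was defined with 10 μM 5-HT.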

Rattus norvegicus [2] = assay: Effect on the wet dog shake response(WDS) in rats after 8 determinations at a dose of 1 mg/kg, sc pretreated with 200 mg/kg ip of pCPA.
Rattus norvegicus [3] = assay: Effect on the wet dog shake response(WDS) in rats after 8 determinations at a dose of 1 mg/kg, sc pretreated with saline; conditions: route subcutaneous

Sequence of 5-hydroxytryptamine receptor 1B (P28564 whole entry): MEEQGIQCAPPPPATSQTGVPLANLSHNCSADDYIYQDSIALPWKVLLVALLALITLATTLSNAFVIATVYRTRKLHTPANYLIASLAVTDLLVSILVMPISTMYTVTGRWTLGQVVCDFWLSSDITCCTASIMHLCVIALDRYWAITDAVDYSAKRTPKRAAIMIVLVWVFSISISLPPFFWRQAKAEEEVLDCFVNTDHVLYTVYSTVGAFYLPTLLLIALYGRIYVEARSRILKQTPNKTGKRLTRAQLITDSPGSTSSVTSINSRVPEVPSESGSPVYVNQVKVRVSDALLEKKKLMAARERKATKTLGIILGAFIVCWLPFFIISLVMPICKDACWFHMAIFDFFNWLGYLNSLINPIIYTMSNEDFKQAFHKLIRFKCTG

Row | SMILES | Ki [1] [µM] | No. of WDS/60 min (Rattus norvegicus [2]) | No. of WDS/60 min (Rattus norvegicus [3])
1 | CN1CCOC(COc2cccc3c2OCC(C#N)=C3)C1 (racemic) | 3.6 |  | 
2 | N#CC1=Cc2cccc(OCC3CNCCO3)c2CC1 (racemic) | 0.445 |  | 
3 | c1ccc2nc(N3CCNCC3)ccc2c1 [QUIPAZINE] |  | 30 | 36
4 | N#CC1=Cc2cccc(OCC3CNCCO3)c2OC1 (racemic) | 0.25 |  | 
5 | O=C(C1=Cc2cccc(OCC3CNCCO3)c2OC1)N1CCOCC1 (stereo not drawn) | 0.24 |  | 
6 | N#CC1=Cc2cccc(OCC3CCCNC3)c2OC1 (racemic) | 1.4 |  | 
7 | C1=C(CN2CCOCC2)COc2c1cccc2OCC1CNCCO1 (racemic) | 0.06 |  | 
